Measurements taken from ChEMBL document CHEMBL1127826, “Inhibitors of acyl-CoA:cholesterol acyltransferase (ACAT). 7. Development of a series of substituted N-phenyl-N'-[(1-phenylcyclopentyl)methyl]ureas with enhanced hypocholesterolemic activity” (J Med Chem, 1994).

Legend:
[1] = molecular target: T1, Acyl-CoA:cholesterol acyltransferase (Oryctolagus cuniculus, UniProt Q95214); experiment: Tested for in vitro inhibition against Acyl coenzyme A:cholesterol acyltransferase of intestinal microsomes in cholesterol-fed rabbits; parameters: species or system Microsome
T1 sequence (Q95214 whole entry): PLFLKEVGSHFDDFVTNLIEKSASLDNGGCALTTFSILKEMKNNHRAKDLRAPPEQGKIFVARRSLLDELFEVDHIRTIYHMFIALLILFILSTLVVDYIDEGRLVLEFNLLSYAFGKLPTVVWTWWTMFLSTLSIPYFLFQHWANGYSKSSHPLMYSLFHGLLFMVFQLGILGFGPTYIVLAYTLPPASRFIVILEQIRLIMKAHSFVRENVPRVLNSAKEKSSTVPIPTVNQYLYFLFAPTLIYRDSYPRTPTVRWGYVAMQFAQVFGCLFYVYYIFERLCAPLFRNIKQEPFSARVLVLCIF
Procedure, shortened: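 Microsomes were prepared from intestine of cholesterol-fed rabbits. ACAT activity was measured using [1-14C]oleoyl-CoA as substrate. Each determination was run in triplicate.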

[2] = species on record: Rattus norvegicus; experiment: Percent change in total cholesterol in peanut oil (5.5%) - cholic acid (0.3%) - Cholesterol (1.5%) fed rats after a single dose; assay type: functional
Procedure, shortened: (§1)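 Male Sprague-Dawley rats (200-225 g), n=5-7/group, given a single oral dose at 4 p.m. as a suspension in 1.5% CMC/0.2% Tween-20 in water (50 mg/kg); controls received vehicle alone. The rats then had free access to chow with peanut oil, cholesterol and cholic acid. At 8 a.m. next day they were bled by cardiac puncture under ether, and serum total cholesterol was measured as % change versus controls (unpaired two-tailed t-test).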

[3] = Compound was evaluated for the distribution coefficient at pH 7.4; assay type: physicochemical; conditions: octanol/water, read-out: logD
[4] = test system: Rattus norvegicus; experiment: Compound was evaluated for the percentage change in total cholesterol in peanut oil (5.5%)-cholic acid (0.3%)-cholesterol (1.5%)-fed rats at 30 mg/kg; assay type: functional
[5] = species on record: Rattus norvegicus; experiment: Percent change in total cholesterol in peanut oil (5.5%)-, cholic acid (0.3%)-, Cholesterol (1.5%)-fed rats after a single dose.; assay type: functional; procedure, shortened: as §1

| Compound | IC50 [1] | Delta TC [2] | logD [3] | Delta TC [4] | Delta TC [5] |
| --- | --- | --- | --- | --- | --- |
| Cc1cc(C)c(C2(CNC(=O)Nc3c(C(C)C)cccc3C(C)C)CCCC2)c(C)c1 | 56 nM | -24% |  |  |  |
| CC(C)c1cccc(C(C)C)c1NC(=O)NCC1(c2cccc(CBr)c2)CCCC1 | 44 nM | -26% | 5.23 |  |  |
| CC(C)c1cccc(C(C)C)c1NC(=O)NCC1(c2cccc(CN(C)C)c2)CCCC1.Cl | 67 nM |  | 4.87 | -46% | -44% |
| CC(C)c1cccc(C(C)C)c1NC(=O)NCC1(c2cccc(CN(CCO)CCO)c2)CCCC1 |  |  | 3.55 | -63% | -33% |
| CC(C)c1cccc(C(C)C)c1NC(=O)NCC1(c2ccc(N)cc2)CCCC1 | 29 nM |  |  |  | -76% |
| COC(=O)c1ccc(C2(CNC(=O)Nc3c(C(C)C)cccc3C(C)C)CCCC2)cc1 | 360 nM |  |  |  | -3% |
| CC(C)c1cccc(C(C)C)c1NC(=O)NCC1(c2cccc(C(F)(F)F)c2)CCCC1 | 27 nM | -45% |  |  |  |
| CC(C)c1cccc(C(C)C)c1NC(=O)NCC1(c2cccc(C(=O)O)c2)CCCC1 | 620 nM |  |  |  | -40% |
| CC(C)c1cccc(C(C)C)c1NC(=O)NCC1(c2cccc(N(C)C)c2)CCCC1 | 33 nM |  |  |  | -63% |
| CC(C)c1cccc(C(C)C)c1NC(=O)NCC1(c2ccc(Cl)cc2)CCCC1 | 32 nM | -64% |  |  |  |
| CC(C)c1cccc(C(C)C)c1NC(=O)NCC1(c2ccc(OCc3ccccc3)cc2)CCCC1 | 34 nM |  |  |  | -33% |
| CC(C)c1cccc(C(C)C)c1NC(=O)NCC1(c2cccc(CN)c2)CCCC1 | 440 nM |  | 3.64 |  | -49% |
| CC(C)c1cccc(C(C)C)c1NC(=O)NCC1(c2ccc(CO)cc2)CCCC1 |  |  |  |  | 19% |
| CC(C)c1cccc(C(C)C)c1NC(=O)NCC1(c2ccc(F)cc2)CCCC1 | 23 nM | -57% |  |  |  |
| CC(C)c1cccc(C(C)C)c1NC(=O)NCC1(c2cccc(N)c2)CCCC1 | 21 nM |  |  |  | -75% |
| CC(C)c1cccc(C(C)C)c1NC(=O)NCC1(c2ccc([N+](=O)[O-])cc2)CCCC1 | 131 nM |  |  |  |  |
| CC(C)c1cccc(C(C)C)c1NC(=O)NCC1(c2cccc(CC#N)c2)CCCC1 | 24 nM |  | 3.61 |  | -31% |
| CC(C)c1cccc(C(C)C)c1NC(=O)NCC1(c2ccccc2C(F)(F)F)CCCC1 | 18 nM | -50% |  |  |  |
| Cc1ccccc1C1(CNC(=O)Nc2c(C(C)C)cccc2C(C)C)CCCC1 | 17 nM | -73% |  |  |  |
| COc1ccccc1C1(CNC(=O)Nc2c(C(C)C)cccc2C(C)C)CCCC1 | 23 nM |  |  |  | -53% |
| CC(C)c1cccc(C(C)C)c1NC(=O)NCC1(c2ccc(C(C)(C)C)cc2)CCCC1 | 63 nM | -48% |  |  |  |
| CC(C)c1cccc(C(C)C)c1NC(=O)NCC1(c2cc(C(F)(F)F)cc(C(F)(F)F)c2)CCCC1 | 57 nM | -32% |  |  |  |

| Compound | IC50 [1] | Delta TC [2] | logD [3] | Delta TC [4] | Delta TC [5] |
| --- | --- | --- | --- | --- | --- |
| COC(=O)c1cccc(C2(CNC(=O)Nc3c(C(C)C)cccc3C(C)C)CCCC2)c1 | 34 nM |  |  |  | -51% |
| CC(C)c1cccc(C(C)C)c1NC(=O)NCC1(c2ccc(C(F)(F)F)cc2)CCCC1 | 66 nM | -39% |  |  |  |
| CC(C)c1cccc(C(C)C)c1NC(=O)NCC1(c2ccc(N(CCO)CCO)cc2)CCCC1 | 21 nM |  |  |  | -50% |
| CC(C)c1cccc(C(C)C)c1NC(=O)NCC1(c2ccccc2N)CCCC1 | 140 nM |  |  |  | -58% |
| CC(C)c1cccc(C(C)C)c1NC(=O)NCC1(c2cccc([N+](=O)[O-])c2)CCCC1 | 51 nM |  |  |  | -51% |
| CC(C)c1cccc(C(C)C)c1NC(=O)NCC1(c2ccccc2[N+](=O)[O-])CCCC1 | 27 nM |  |  |  | -45% |
| Cc1ccc(C2(CNC(=O)Nc3c(C(C)C)cccc3C(C)C)CCCC2)cc1 | 25 nM | -70% |  |  |  |
| COc1ccc(C2(CNC(=O)Nc3c(C(C)C)cccc3C(C)C)CCCC2)cc1 | 31 nM |  |  |  | -41% |
| Cc1ccc(C2(CNC(=O)Nc3c(C(C)C)cccc3C(C)C)CCCC2)c(C)c1 | 50 nM | -50% |  |  |  |
| CC(C)c1cccc(C(C)C)c1NC(=O)NCC1(c2cccc(OCc3ccccc3)c2)CCCC1 | 30 nM |  |  |  | -73% |
| CC(C)c1cccc(C(C)C)c1NC(=O)NCC1(c2ccc(NCCO)cc2)CCCC1 | 25 nM |  |  |  | -63% |
| Cc1cccc(C2(CNC(=O)Nc3c(C(C)C)cccc3C(C)C)CCCC2)c1 | 15 nM | -52% |  |  |  |
| CC(C)c1cccc(C(C)C)c1NC(=O)NCC1(c2ccc(N(C)C)cc2C(F)(F)F)CCCC1 | 50 nM |  |  |  |  |
| CC(C)c1ccc(C2(CNC(=O)Nc3c(C(C)C)cccc3C(C)C)CCCC2)cc1 | 48 nM | -63% |  |  |  |
| CC(C)c1cccc(C(C)C)c1NC(=O)NCC1(c2ccc(O)cc2)CCCC1 | 42 nM |  |  |  | -31% |
| CC(=O)OCCN(CCOC(C)=O)Cc1cccc(C2(CNC(=O)Nc3c(C(C)C)cccc3C(C)C)CCCC2)c1 | 33 nM |  | 4.55 | -71% | -35% |
| CC(C)c1cccc(C(C)C)c1NC(=O)NCC1(c2ccc(Br)cc2)CCCC1 | 29 nM | -59% |  |  |  |
| Cc1ccc(C)c(C2(CNC(=O)Nc3c(C(C)C)cccc3C(C)C)CCCC2)c1 | 39 nM | -48% |  |  |  |
| CC(C)c1cccc(C(C)C)c1NC(=O)NCC1(c2ccc(C(=O)O)cc2)CCCC1 | 3100 nM |  |  |  | -8% |
| CC(C)c1cccc(C(C)C)c1NC(=O)NCC1(c2cccc(CO)c2)CCCC1 | 15 nM |  |  |  | -40% |
| COc1cccc(C2(CNC(=O)Nc3c(C(C)C)cccc3C(C)C)CCCC2)c1 | 13 nM |  |  |  | -42% |
| CC(C)c1cccc(C(C)C)c1NC(=O)NCC1(c2ccc(CC(C)(C)C)cc2)CCCC1 | 159 nM | -53% |  |  |  |
